From ChEMBL document CHEMBL3098028, “Synthesis and in vitro and in vivo pharmacological evaluation of new 4-aminoquinoline-based compounds” (ACS Med Chem Lett, 2013) come the findings set out here.

Converted amounts (≈) assume the structure as drawn.

For one data set, the system named is CHO. The data set is described as follows: Cytotoxicity against CHO cells. In kind it is cell-based. The settings on record: Cricetulus griseus.
Data set [1] can be described thus: Drug metabolism in hepatocytes (unknown origin) assessed as 4-(2-((1-tert-butyl-1H-tetrazol-5-yl)(4-chlorophenyl)methylamino)ethylamino)-7-chloroquinoline 1-oxide level at 5 uM after 6 hrs by LC-MS/MS analysis. In kind it is ADME, cell-based, Hepatocyte.
Another data set addresses T1, Cytochrome P450 2C8 (Homo sapiens, UniProt P10632).
T1 sequence (P10632 whole entry): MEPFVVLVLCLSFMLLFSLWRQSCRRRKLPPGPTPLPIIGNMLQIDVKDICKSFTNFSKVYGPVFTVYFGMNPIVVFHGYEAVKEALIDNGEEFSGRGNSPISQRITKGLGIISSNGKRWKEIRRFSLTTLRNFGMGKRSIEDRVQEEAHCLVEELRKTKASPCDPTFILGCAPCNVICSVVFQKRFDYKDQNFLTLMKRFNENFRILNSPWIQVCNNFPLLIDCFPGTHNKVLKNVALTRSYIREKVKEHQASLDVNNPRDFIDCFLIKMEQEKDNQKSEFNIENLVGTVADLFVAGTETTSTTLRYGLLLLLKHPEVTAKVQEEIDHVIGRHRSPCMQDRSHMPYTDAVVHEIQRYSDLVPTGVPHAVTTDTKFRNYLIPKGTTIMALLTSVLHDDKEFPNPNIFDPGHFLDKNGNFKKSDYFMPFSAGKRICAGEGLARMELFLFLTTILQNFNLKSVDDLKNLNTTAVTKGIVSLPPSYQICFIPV
The data set is described as follows: Inhibition of CYP2C8 in human liver microsomes assessed as paclitaxel 6alpha-hydroxylation after 20 mins by LC-MS/MS analysis. Format: ADME.

In another data set the test system is Plasmodium falciparum. The data set is described as follows: Antiplasmodial activity against chloroquine-resistant Plasmodium falciparum K1 after 24 hrs by [3H]hypoxanthine incorporation assay. Format: functional, organism-based. The essentials: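 Antiplasmodial testing was done at the Swiss Tropical and Public Health Institute. Chloroquine, the reference drug, was tested as its diphosphate salt.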

The next data set concerns Liver microsome. The data set is described as follows: Drug metabolism in rat liver microsomes assessed as 4-(2-((1-tert-butyl-1H-tetrazol-5-yl)(4-chlorophenyl)methylamino)ethylamino)-7-chloroquinoline 1-oxide level at 5 uM after 1 hr by LC-MS/MS analysis. Format: ADME.
Data set [2] is described as follows: Kinetic solubility of the compound in phosphate buffered saline at pH 7.4 after 2 hrs by HPLC analysis. The settings on record: read-out: Kinetic_solubility. In kind it is physicochemical.
In another data set the test system is Mus musculus. The data set is described as follows: AUC (0 to infinity) in C57BL/6 mouse at 20 mg/kg, po. In kind it is ADME, organism-based, Plasma. Details: time infinity, dose 20 mg/kg, route oral; call rule not given here. The settings on record: in vivo. The essentials:
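Healthy male C57/BL6 mice received a single intravenous dose (2.5 or 5.0 mg/kg) or oral dose (20 or 40 mg/kg). Plasma concentrations were followed over time to give AUC0-∞ in min·μmol/L, alongside t1/2, CL, Vd, Vss, Cmax, Tmax and oral bioavailability. Values are means of five animals.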

With `CC(C)(C)n1nnnc1C(NCCNc1ccnc2cc(Cl)ccc12)c1ccc(Cl)cc1` (configuration not stated), the IC50 in the data set on CHO was 97.8 µM; at Cytochrome P450 2C8, 12.7 µM; with Plasmodium falciparum, 0.001 µM. Moreover, the Drug metabolism entry (in data set [1]; with Liver microsome) was “Active” each time. Further, in data set [2], the solubility kinetic at 2 h was found to be 6.88 µM (≈ 3.24 µg/mL). In the data set with Mus musculus, this compound came in with an area under the curve (AUC) of 222 µmol·min/L.

One may read the IC50 as the concentration that gives 50% inhibition. One may read the AUC as concentration integrated over time. The low end stands for less exposure, the high end for more exposure.
